In series [1] the target is T1, Nicotinamide N-methyltransferase (Mus musculus, UniProt O55239).
T1 sequence (O55239 whole entry): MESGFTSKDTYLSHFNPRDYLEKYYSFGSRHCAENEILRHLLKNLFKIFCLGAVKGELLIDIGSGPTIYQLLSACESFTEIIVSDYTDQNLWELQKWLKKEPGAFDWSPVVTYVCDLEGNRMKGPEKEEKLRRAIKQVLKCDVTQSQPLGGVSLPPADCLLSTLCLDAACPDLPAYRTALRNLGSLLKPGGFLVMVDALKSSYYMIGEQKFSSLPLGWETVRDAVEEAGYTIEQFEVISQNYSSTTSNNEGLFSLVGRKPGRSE
The experiment in a line: Inhibition of mouse recombinant NNMT using nicotinamide and SAM as substrate assessed as reduction in 1-methyl-nicotinamide formation incubated for 2 hrs by RapidFire Mass spectroscopy.

Series [2] has as its system HEK293. The experiment in a line: Cytotoxicity against human HEK293 cells overexpressing human NNMT assessed as reduction in ATP level measured after 24 hrs by CellTiter-glo luminescence assay. In kind it is cell-based. The following applies: hek293, 24 h. The method in brief:
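Reported value is the peptide concentration giving a 20% decline in cellular ATP in NNMT-overexpressing HEK293 cells, with peptides tested up to 100 μM.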
A general note: In ATP-based viability assays light output follows the ATP content of the culture.

The target in series [3] is T1, Nicotinamide N-methyltransferase. The experiment in a line: Inhibition of mouse recombinant NNMT using nicotinamide and SAM as substrate assessed as reduction in 1-methyl-nicotinamide formation incubated for 22 to 24 hrs by RapidFire Mass spectroscopy.
In series [4] the target is T2, Nicotinamide N-methyltransferase (Homo sapiens, UniProt P40261).
T2 sequence (P40261 whole entry): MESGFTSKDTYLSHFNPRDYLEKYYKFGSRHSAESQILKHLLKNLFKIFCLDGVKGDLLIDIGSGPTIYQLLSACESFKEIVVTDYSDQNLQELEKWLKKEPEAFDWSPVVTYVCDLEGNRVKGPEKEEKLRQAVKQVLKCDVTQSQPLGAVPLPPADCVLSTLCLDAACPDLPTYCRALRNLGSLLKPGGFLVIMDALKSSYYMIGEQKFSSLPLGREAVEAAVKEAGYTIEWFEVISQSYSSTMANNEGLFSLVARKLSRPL
The experiment in a line: Inhibition of human recombinant NNMT using nicotinamide and SAM as substrate assessed as reduction in 1-methyl-nicotinamide formation incubated for 22 to 24 hrs by RapidFire Mass spectroscopy.

SMILES strings stand for the structures. Numbered stars: 1 amine (or outer) side, 2 acyl side, 3 side chain; on linkers, the order of the positions; unused ones are H or OH. Bridge positions count the residues as written; N and C are the ends. Square brackets hold non-standard residues; d marks the D form. Peptide text beside a SMILES is read from it. Bip(4'-CONH2) = NC(=O)c1ccc(-c2ccc(C[C@H](N)C(=O)O)cc2)cc1; Pro(trans-4-Ph) = O=C(O)[C@@H]1C[C@@H](c2ccccc2)CN1; Phe(4-CONH2) = NC(=O)c1ccc(C[C@H](N)C(=O)O)cc1; Pro(4,4-F2) = O=C(O)[C@@H]1CC(F)(F)CN1; NHCH2CH2SCH2CO = O=C(CSCCN[*:1])[*:2]; NMeY = CN[C@@H](Cc1ccc(O)cc1)C(=O)O; Lys(Me2) = CN(C)CCCC[C@H](N)C(=O)O; NMeF = CN[C@@H](Cc1ccccc1)C(=O)O; tBuAla = CC(C)(C)C[C@H](N)C(=O)O; 3Pal = N[C@@H](Cc1cccnc1)C(=O)O; Tic = O=C(O)[C@@H]1Cc2ccccc2CN1; Pip = O=C(O)[C@@H]1CCCCN1

`CC[C@H](C)[C@@H]1NC(=O)[C@H](CC(C)C)NC(=O)[C@@H]2CCCN2C(=O)[C@H](Cc2ccccc2)NC(=O)CSC[C@@H](C(=O)NCC(N)=O)NC(=O)CNC(=O)[C@H](CCCCN)NC(=O)[C@H](CCCNC(=N)N)NC(=O)[C@@H]2CCCN2C(=O)[C@H](Cc2ccccc2)NC1=O` ({CH2CO}-FPLIFPRKGCG-NH2; thioether N-10): in series [1], the IC50 (as a rule, the concentration that inhibits the measured activity by half) came to 0.243 µM.

Turning to `CC(C)C[C@@H]1NC(=O)[C@@H]2CCCN2C(=O)[C@H](Cc2ccccc2)NC(=O)CSC[C@@H](C(N)=O)NC(=O)[C@H](Cc2ccc(-c3ccc(C(N)=O)cc3)cc2)NC(=O)[C@@H]2Cc3ccccc3CN2C(=O)[C@@H]2CCCN2C(=O)[C@H](CCCCN)NC1=O` ({CH2CO}-FPLKP[Tic][Bip(4'-CONH2)]C-NH2; thioether N-8), the CC20 in series [2] is more than 100 µM.

In the case of `CN1C(=O)[C@@H]2CCCN2C(=O)[C@H](Cc2ccccc2)NC(=O)CSC[C@@H](C(N)=O)NC(=O)[C@H](Cc2ccc(C(N)=O)cc2)NC(=O)[C@@H]2Cc3ccccc3CN2C(=O)[C@@H]2CCCN2C(=O)[C@H](CCCNC(=N)N)NC(=O)[C@@H]1Cc1ccc(O)cc1` ({CH2CO}-FP[NMeY]RP[Tic][Phe(4-CONH2)]C-NH2; thioether N-8), the IC50 in series [3] and in series [4] was more than 30 µM each time.

For the molecule `CN1C(=O)CSCCNC(=O)[C@H](Cc2ccc(-c3ccc(C(N)=O)cc3)cc2)NC(=O)[C@@H]2Cc3ccccc3CN2C(=O)[C@@H]2CC(F)(F)CN2C(=O)[C@@H]2CCCCN2C(=O)[C@H](CC(C)(C)C)NC(=O)[C@@H]2C[C@@H](c3ccccc3)CN2C(=O)[C@@H]1Cc1ccccc1` (cyclo([NMeF][Pro(trans-4-Ph)][tBuAla][Pip][Pro(4,4-F2)][Tic][Bip(4'-CONH2)][NHCH2CH2SCH2CO])), the CC20 in series [2] was more than 100 µM.

On to `CN1C(=O)CSC[C@@H](C(N)=O)NC(=O)[C@H](Cc2ccc(C(N)=O)cc2)NC(=O)[C@@H]2Cc3ccccc3CN2C(=O)[C@@H]2CCCN2C(=O)[C@H](Cc2cccnc2)NC(=O)[C@H](Cc2ccc(O)cc2)NC(=O)[C@@H]2CCCN2C(=O)[C@@H]1Cc1ccccc1` ({CH2CO}-[NMeF]PY[3Pal]P[Tic][Phe(4-CONH2)]C-NH2; thioether N-8), for which the IC50 in series [3] and in series [4] was more than 100 µM each time.

Turning to `CN1C(=O)CSC[C@@H](C(N)=O)NC(=O)[C@H](Cc2ccc(C(N)=O)cc2)NC(=O)[C@@H]2Cc3ccccc3CN2C(=O)[C@@H]2CCCN2C(=O)[C@H](Cc2c[nH]cn2)NC(=O)[C@H](Cc2ccc(O)cc2)NC(=O)[C@@H]2CCCN2C(=O)[C@@H]1Cc1ccccc1` ({CH2CO}-[NMeF]PYHP[Tic][Phe(4-CONH2)]C-NH2; thioether N-8), the IC50 in series [3] and in series [4] was more than 100 µM throughout.

Turning to `CC[C@H](C)[C@@H]1NC(=O)[C@H](CC(C)C)NC(=O)[C@@H]2CCCN2C(=O)[C@H](Cc2ccccc2)NC(=O)CSC[C@@H](C(N)=O)NC(=O)CNC(=O)[C@H](CCCCN)NC(=O)[C@H](CCCNC(=N)N)NC(=O)[C@@H]2CCCN2C(=O)[C@H](Cc2ccccc2)NC1=O` ({CH2CO}-FPLIFPRKGC-NH2; thioether N-10), the IC50 in series [1] was more than 30 µM.

Turning to `N=C(N)NCCC[C@@H]1NC(=O)[C@H](Cc2ccc(O)cc2)NC(=O)[C@@H]2CCCN2C(=O)[C@H](Cc2ccccc2)NC(=O)CSC[C@@H](C(N)=O)NC(=O)[C@H](Cc2ccc(C(N)=O)cc2)NC(=O)[C@@H]2Cc3ccccc3CN2C(=O)[C@@H]2CCCN2C1=O` ({CH2CO}-FPYRP[Tic][Phe(4-CONH2)]C-NH2; thioether N-8), in series [2], the CC20 was more than 100 µM. Moreover, the IC50 in series [3] was found to be 0.025 µM.

For `CN(C)CCCC[C@@H]1NC(=O)[C@H](CC(C)(C)C)NC(=O)[C@@H]2C[C@@H](c3ccccc3)CN2C(=O)[C@H](Cc2ccccc2)N(C)C(=O)CSCCNC(=O)[C@H](Cc2ccc(-c3ccc(C(N)=O)cc3)cc2)NC(=O)[C@@H]2Cc3ccccc3CN2C(=O)[C@@H]2CC(F)(F)CN2C1=O` (cyclo([Lys(Me2)][Pro(4,4-F2)][Tic][Bip(4'-CONH2)][NHCH2CH2SCH2CO][NMeF][Pro(trans-4-Ph)][tBuAla])), the CC20 in series [2] is more than 100 µM. For the same molecule, the IC50 in series [3] was 0.00062 µM.

These data come from ChEMBL document CHEMBL4808207, “Macrocyclic Peptides as a Novel Class of NNMT Inhibitors: A SAR Study Aimed at Inhibitory Activity in the Cell” (ACS Med Chem Lett, 2021).
